Most compounds without a hit are left out; they make up all but 1.5% or so of the library.
EBI2 block = blocks human EBI2 receptor beta-arrestin signaling; 360,000 tested, 0.81% active; EBI2 beta-arrestin recruitment, luminescence, 7a,25-OHC stimulated; AID 651636; P32249; inhibition, % at 5 µM; in the data active means inhibition above about 38%;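 further: enzyme fragment complementation signal reports receptor beta-arrestin coupling in cells; 0% = agonist plus DMSO wells and 100% = wells without agonist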
CCR6 antagonist = blocks CCL20-driven beta-arrestin recruitment at human CCR6. AID 493098. CHO-K1 CCR6 PathHunter beta-arrestin, luminescence, CCL20-stimulated. inhibition, % at 20 µM. 340,000 tested, 0.49% active. P51684;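 active means compounds whose inhibition of the agonist-driven luminescence signal at 20 µM reaches about 50%, limit read from the data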;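 further: cells stimulated with CCL20 at 14 nM final; plate controls were DMSO with CCL20 for no effect and DMSO without agonist for full effect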
APJ ag = activates the human apelin receptor APJ; 330,000 tested, 0.11% active; activation, % at 20 µM; CHO-K1 APJ PathHunter beta-arrestin, luminescence; 0% DMSO wells, 100% apelin; P35414; AID 2520;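 active means activation more than six SD over the plate average, tested at 20 µM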;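 further: 0% = DMSO alone and 100% = apelin-13 at 10 nM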
Target sequence (P35414 whole entry, looked up): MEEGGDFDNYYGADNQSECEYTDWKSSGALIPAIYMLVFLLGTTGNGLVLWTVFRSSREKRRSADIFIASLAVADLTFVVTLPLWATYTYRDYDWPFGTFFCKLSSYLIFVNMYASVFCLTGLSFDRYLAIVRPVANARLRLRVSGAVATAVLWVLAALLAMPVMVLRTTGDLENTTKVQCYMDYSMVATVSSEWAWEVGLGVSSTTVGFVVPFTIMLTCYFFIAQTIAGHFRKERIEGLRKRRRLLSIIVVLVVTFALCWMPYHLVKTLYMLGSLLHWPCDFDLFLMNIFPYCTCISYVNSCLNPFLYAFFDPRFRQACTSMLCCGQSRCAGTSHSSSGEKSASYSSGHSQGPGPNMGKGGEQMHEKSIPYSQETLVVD
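system = engineered CHO-K1 APJ arrestin reporter cells | input = 1000 cells per well | timing = overnight seeding, 90 min compound at 25 °C, 1 h detection | measured by = enzyme-fragment complementation luminescence | read-out = beta-arrestin recruitment to APJ as agonist activity, luminescent signal | control set = negative DMSO alone, positive Apelin-13 at 10 nM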
APJ antag = APJ receptor antagonism; AID 2521; inhibition, % at 20 µM; 330,000 tested, 0.32% active; P35414; CHO-K1 APJ beta-arrestin complementation, luminescence;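 active means inhibition above about 40% at 20 µM, limit read from the data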;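 further: cells challenged with 10 nM apelin-13 agonist together with compound; plate controls were apelin-13 plus DMSO wells for no effect and DMSO wells lacking apelin-13 for full effect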
CXCR6 inh = blocks human CXCR6 beta-arrestin recruitment; O00574; CHO-K1 PathHunter CXCR6 beta-arrestin, luminescence; inhibition, % at 20 µM; 360,000 tested, 0.36% active; in the data active means inhibition above about 34%, passing the limit was not always enough;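 further: antagonist mode with CXCL16 agonist at 10 nM final; 0% = 10 nM CXCL16 with DMSO and 100% = unstimulated wells without agonist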
Target sequence (O00574 whole entry, looked up): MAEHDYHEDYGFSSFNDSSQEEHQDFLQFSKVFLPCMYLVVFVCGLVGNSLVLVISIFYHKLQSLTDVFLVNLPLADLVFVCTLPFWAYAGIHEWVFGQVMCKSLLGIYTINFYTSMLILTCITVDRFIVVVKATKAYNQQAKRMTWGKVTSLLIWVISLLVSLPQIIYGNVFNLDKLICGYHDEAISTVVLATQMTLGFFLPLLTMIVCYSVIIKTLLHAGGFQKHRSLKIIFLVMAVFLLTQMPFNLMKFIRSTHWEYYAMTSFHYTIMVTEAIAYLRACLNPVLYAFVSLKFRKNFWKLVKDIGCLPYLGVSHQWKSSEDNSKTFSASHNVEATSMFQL
EBI2 antag conf = confirmation of human EBI2 receptor antagonists | shares compounds with EBI2 block | EBI2 beta-arrestin luminescence, 7a,25-OHC antagonism | inhibition, % at 5 µM | 2,400 tested, 29% active | AID 651997;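 active means inhibition of at least 50%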
EBI2 ag = EBI2 agonism counter-screen. shares compounds with EBI2 block. EBI2-expressing cells, agonist mode, luminescence, 60 min; 0% vehicle, 100% 7α,25-dihydroxycholesterol control. activation, % at 5 µM. 2,400 tested, under 10 active. AID 652000;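 active means activation of at least 50%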
bGal counter = inhibits E. coli beta-galactosidase, counter-screen for EBI2 antagonists; AID 652176; 2,400 tested, 1% active; shares compounds with EBI2 block; inhibition, % at 5 µM; purified beta-galactosidase, luminescent Galacton Star, 15 min;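 active means replicate-average signal at least 3 plate SD below neutral wells, shown as high inhibition, flagging enzyme-inhibiting false positives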;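 further: 0% = DMSO wells with enzyme and 100% = wells lacking enzyme; higher means stronger loss of beta-gal luminescence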
Active calls of the source: *; x = no result given.

SMILES | EBI2 block | CCR6 antagonist | APJ ag | APJ antag | CXCR6 inh | EBI2 antag conf | EBI2 ag | bGal counter
O=C(O)CSCC(=O)Nc1ccccn1 | -1 | 2 | 2 | 8 | -5 | x | x | x
CN1CC(=O)N2C(c3cccc([N+](=O)[O-])c3)c3[nH]c4ccccc4c3C[C@H]2C1=O (stereo partly drawn) | 1 | 17 | -2 | 15 | 16 | x | x | x
CC1(c2cccs2)CC(c2cccs2)=C(C#N)C(=O)N1 (stereo not drawn) | 85* | 0 | 3 | -6 | 0 | 64* | 2 | 6
NC1=NC[C@H](Cc2ccc(O)cc2)N1CCCCC1CCCCC1 | 8 | 11 | 2 | 19 | 7 | x | x | x
OC(COc1ccc(Cl)cc1)CN1CCC(Cc2ccccc2)CC1 (stereo not drawn) | 60* | 15 | -1 | 9 | -1 | 35 | -2 | -10
CCCSc1ccc(-c2nn(-c3ccccc3)cc2/C=C(/C#N)C(=O)N2CCOCC2)cc1 | 50* | 20 | 0 | -16 | 9 | 32 | 1 | 0
COc1ccc(CCNC(=O)COc2ccc(N(C)S(=O)(=O)c3ccc(Cl)cc3)cc2)cc1 | 63* | 7 | x | x | 9 | 34 | -1 | -14
C(=N\Nc1nc(-c2ccccc2)cs1)/c1ccncc1 | -3 | -19 | 6 | -29 | -7 | x | x | x
O=C(NCc1ccc(Cl)cc1)C1CCC(CNS(=O)(=O)c2ccccc2)CC1 (stereo not drawn) | 59* | 14 | -1 | 4 | -6 | 10 | 0 | 4
Cc1nc2n(n1)C(c1ccccc1)C1=C(CC(c3ccco3)CC1=O)N2 (stereo not drawn) | -2 | 3 | -2 | -3 | -6 | x | x | x
Brc1ccc(-c2nnc3sc(CN4CCC5(CC4)OCCO5)cn23)cc1 | 56* | 14 | -2 | 10 | 5 | 36 | 0 | -10
CCN(CC)c1ccc(/C=N/NC(=O)Nc2ccccc2)cc1 | 40* | 0 | -5 | 9 | -5 | 52* | 0 | -10
O=C(COc1cccnc1[N+](=O)[O-])Nc1cccc(Br)c1 | -5 | 10 | -2 | 9 | 1 | x | x | x
Cc1ccc(CNC(=O)c2oc3ccc(S(=O)(=O)N4CCOCC4)cc3c2C)cc1 | 35 | -4 | 9 | -8 | -5 | x | x | x
Cc1ccc(S(=O)(=O)N(CC(=O)N/N=C/c2cccc3c2OCCO3)c2ccccc2F)cc1 | 19 | -36 | -1 | -15 | -1 | x | x | x
O=C(NCc1ccc(F)cc1)C1CCN(S(=O)(=O)c2ccc(Br)s2)CC1 | 52* | 26 | -1 | 9 | -2 | 19 | -1 | -4
CN(CC(=O)Nc1ccc(N2CCOCC2)cc1)C(=O)c1cc2c(s1)CCCC2 | -4 | 8 | 1 | -74 | -6 | x | x | x
COc1ccccc1NC(=O)COc1ccccc1C(=O)Nc1ccccc1 | 4 | 4 | 0 | -25 | -1 | x | x | x
COc1ccccc1N1CCN(C(=O)c2cc3ccccc3[nH]2)CC1 | 73* | 5 | 3 | 5 | -11 | 55* | 2 | 5
Cc1ccc(C(=O)N2CCN(Cc3ccc4c(c3)OCO4)CC2)o1 | -4 | 18 | 2 | -7 | -6 | x | x | x
CC1(C(=O)Nc2ccc(Cl)c(Cl)c2)CCN1C(=O)CC(c1ccccc1)c1ccccc1 (stereo not drawn) | 8 | x | x | x | 2 | x | x | x
CCCC(NS(=O)(=O)c1ccc(C)cc1)C(=O)O (stereo not drawn) | -1 | -10 | 7 | 1 | -14 | x | x | x
Cc1cc(C(=O)N/N=C/c2cccc([N+](=O)[O-])c2O)n[nH]1 | -11 | 24 | -9 | 23 | 30 | x | x | x
O=C(/C=C/c1ccc2ccccc2n1)N1CCN(S(=O)(=O)c2ccccc2F)CC1 | 55* | 6 | -1 | 5 | -2 | 41 | 0 | -17
CCOC(=O)c1ccc(Nc2ncnc3c2cnn3C)cc1 | -6 | 0 | 5 | -7 | -5 | x | x | x
SMILES | EBI2 block | CCR6 antagonist | APJ ag | APJ antag | CXCR6 inh | EBI2 antag conf | EBI2 ag | bGal counter
O=C(NC(=S)Nc1ccccc1Br)c1ccc2c(c1)OCO2 | 4 | 25 | -5 | -19 | 14 | x | x | x
CC(=O)NC(=S)Nc1sc2c(c1C(N)=O)CCC(C)C2 (stereo not drawn) | 37* | 39 | -7 | 28 | 39* | 21 | 0 | 9
CSC1=C(C#N)C(c2ccccc2Cl)C(C(C)=O)=C(C)N1 (stereo not drawn) | 65* | -3 | -1 | 10 | 8 | 48 | 3 | 10
CCN1CCN(C(=O)/C=C/c2ccc(C)cc2)CC1 | 95* | 4 | -9 | -9 | 4 | 84* | 2 | 5
O=C(ONC1=NCCCCC1)c1cccc([N+](=O)[O-])c1 | -16 | -27 | 6 | -41 | -27 | x | x | x
COc1ccc(C(=O)c2sc3nc(C)cc(-c4cccs4)c3c2N)cc1 | 33 | -9 | x | x | 5 | x | x | x
CCCOc1ccc(/C=C/C(=O)N2CCN(c3ccccn3)CC2)cc1 | 46* | 2 | -4 | 3 | -2 | 40 | 1 | -1
CCc1ccc(/C=N/NC(=S)NCCc2ccccc2)cc1 | 57* | 13 | -5 | 14 | 1 | 36 | 0 | -11
Cc1ccc2[nH]c(C(=O)N3CCN(C(c4ccccc4)c4ccccc4)CC3)cc2c1 | 89* | 9 | -2 | -4 | 2 | 86* | -1 | -11
CN(CCCS(=O)(=O)[O-])c1ccc(/C=C/c2ccc3ccccc3[n+]2C)cc1 | -4 | 17 | -5 | 17 | 1 | x | x | x
CC(C)N(C)c1ncnc2c1ncn2[C@H]1CN(Cc2ccc(F)cc2)C[C@@H](CO)O1 | 68* | x | x | x | 3 | 63* | 1 | 5
CCOc1cc(/C=C2/SC(=Nc3ccccc3)N(Cc3cccnc3)C2=O)ccc1OCC#N | 48* | 18 | -3 | 13 | 4 | 33 | 0 | 5
CCOC(=O)N1CCN(C(=O)/C=C/c2cccc([N+](=O)[O-])c2)CC1 | 48* | 8 | 1 | 2 | -6 | 26 | -1 | -11
CCOc1ccc(OCC(=O)N2CCC3(CC2)CC(=O)c2ccccc2O3)cc1 | 84* | 13 | -1 | -47 | -1 | 52* | 0 | -17
O=C(Cc1ncc(C(F)(F)F)cc1Cl)N1CCN(c2ccccn2)CC1 | -1 | 7 | 0 | 14 | -2 | x | x | x
c1ccc(-c2csc(Nc3ccc4c(c3)OCO4)n2)cc1 | 44* | x | x | x | -5 | 47 | 1 | 6

Screens from PubChem BioAssay.
